According to ChEMBL document CHEMBL4732181, “Pyrazolo[3,4-d]pyrimidine-based dual EGFR T790M/HER2 inhibitors: Design, synthesis, structure-activity relationship and biological activity as potential antitumor and anticonvulsant agents” (Eur J Med Chem, 2021):

Assays:
WI-38 = test: Cytotoxicity against human WI-38 cells assessed as reduction in cell viability after 48 hrs by MTT assay; assay type: cell-based; details: WI-38, 48 h
Method in brief: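 Cells from ATCC grown in DMEM with 10% FBS, insulin and 1% penicillin-streptomycin. Plated at 1.2-1.8 × 10,000 cells/well for 24 h, then exposed to compounds in DMSO vehicle for 48 h. MTT 0.5 mg/ml added for 2 h; absorbance read at 570 nm. Experiments run in triplicate.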

Mus musculus [1] = test: Anticonvulsant activity against mouse model of LiCa/pilocarpine-induced status epilepticus assessed as mean power frequency at 20 mg/kg, po for 10 days by EEG method relative to control; assay type: functional; details: time 10 day
Method in brief: (§1)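 Male mice (20-30 g), five per group, dosed orally once daily for 10 days. Status epilepticus was then induced with LiCa (3 mEq/kg i.p.), atropine sulfate (1 mg/kg i.p.) 30 min before pilocarpine, and pilocarpine HCl (300 mg/kg i.p.) 2 h after LiCa. Normal controls received oral distilled water. Comparators were untreated SE, phenytoin and lamotrigine. One-way ANOVA with Tukey post-hoc; mean ± SD.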

Mus musculus [2] = test: Anticonvulsant activity against mouse model of LiCa/pilocarpine-induced status epilepticus assessed as spectral edge frequency at 20 mg/kg, po for 10 days by EEG method relative to control; assay type: functional; details: time 10 day; method in brief: as §1
Mus musculus [3] = test: Anticonvulsant activity against mouse model of LiCa/pilocarpine-induced status epilepticus assessed as total power at 20 mg/kg, po for 10 days by EEG method relative to control; assay type: functional; details: time 10 day; method in brief: as §1
Mus musculus [4] = test: Anticonvulsant activity against mouse model of LiCa/pilocarpine-induced status epilepticus assessed as amplitude at 20 mg/kg, po for 10 days by EEG method relative to control; assay type: functional; details: time 10 day; method in brief: as §1
Mus musculus [5] = test: Anticonvulsant activity against mouse model of LiCa/pilocarpine-induced status epilepticus assessed as amplitude density at 20 mg/kg, po for 10 days by EEG method relative to control; assay type: functional; details: time 10 day; method in brief: as §1
Mus musculus [6] = test: Anticonvulsant activity against mouse model of LiCa/pilocarpine-induced status epilepticus assessed as power pV2 at 20 mg/kg, po for 10 days by EEG method relative to control; assay type: functional; details: time 10 day; method in brief: as §1
Mus musculus [7] = test: Anticonvulsant activity against mouse model of LiCa/pilocarpine-induced status epilepticus assessed as total power density at 20 mg/kg, po for 10 days by EEG method relative to control; assay type: functional; details: time 10 day; method in brief: as §1
Mus musculus [8] = test: Anticonvulsant activity against mouse model of LiCa/pilocarpine-induced status epilepticus assessed as delta at 20 mg/kg, po for 10 days by EEG method relative to control; assay type: functional; details: time 10 day; method in brief: as §1
Mus musculus [9] = test: Anticonvulsant activity against mouse model of LiCa/pilocarpine-induced status epilepticus assessed as theta at 20 mg/kg, po for 10 days by EEG method relative to control; assay type: functional; details: time 10 day; method in brief: as §1
Mus musculus [10] = test: Anticonvulsant activity against mouse model of LiCa/pilocarpine-induced status epilepticus assessed as alpha at 20 mg/kg, po for 10 days by EEG method relative to control; assay type: functional; details: time 10 day; method in brief: as §1
Mus musculus [11] = test: Anticonvulsant activity against mouse model of LiCa/pilocarpine-induced status epilepticus assessed as MDA level in brain at 20 mg/kg, po for 10 days by calorimetric method relative to control; assay type: functional; details: time 10 day; method in brief: as §1
Mus musculus [12] = test: Anticonvulsant activity against mouse model of LiCa/pilocarpine-induced status epilepticus assessed as GSH level in brain at 20 mg/kg, po for 10 days by calorimetric method relative to control; assay type: functional; details: time 10 day; method in brief: as §1
Mus musculus [13] = test: Anticonvulsant activity against mouse model of LiCa/pilocarpine-induced status epilepticus assessed as GABA level in brain at 20 mg/kg, po for 10 days by ELISA relative to control; assay type: functional; details: time 10 day; method in brief: as §1
Mus musculus [14] = test: Anticonvulsant activity against mouse model of LiCa/pilocarpine-induced status epilepticus assessed as Glutamate level in brain at 20 mg/kg, po for 10 days by ELISA relative to control; assay type: functional; details: time 10 day; method in brief: as §1

SMILES | IC50 (WI-38) [nM] | Activity (Mus musculus [1]) [%] | Activity (Mus musculus [2]) [%] | Activity (Mus musculus [3]) [%] | Activity (Mus musculus [4]) [%] | Activity (Mus musculus [5]) [%] | Activity (Mus musculus [6]) [%] | Activity (Mus musculus [7]) [%] | Activity (Mus musculus [8]) [%] | Activity (Mus musculus [9]) [%] | Activity (Mus musculus [10]) [%] | Activity (Mus musculus [11]) [%] | Activity (Mus musculus [12]) [%] | Activity (Mus musculus [13]) [%] | Activity (Mus musculus [14]) [%]
Cc1nn(-c2ccccc2)c2nc(C(=O)N3NC(=O)/C(=C/c4ccc(Cl)cc4)N=C3c3ccc(Cl)cc3)[nH]c(=O)c12 | 19.3 | -37.61 | -21.45 | 37.32 | 89.78 | 54.1 | 225.84 | 233.86 | 313.77 | 41.15 | 4.62 | -63.24 | 144.08 | 74.49 | -57.79
COc1ccc(/C=C2/N=C(c3ccccc3)N(C(=O)Cc3nc4c(c(C)nn4-c4ccccc4)c(=O)[nH]3)NC2=O)cc1 | 17.2 | -39.36 | -21.87 | 16.62 | 66.22 | 47.72 | 167.62 | 215.63 | 266.63 | 24.43 | 2.55 | -66.91 | 136.46 | 104.31 | -75.98
O=C1NC(=O)C(c2ccccc2)(c2ccccc2)N1 [PHENYTOIN] |  | -58.54 | -38.74 | 51.6 | 158.67 | 175.08 | 332.89 | 381.63 | 485.9 | 19.76 | -14.82 | -56.88 | 156.39 | 92.87 | -81.35
Cc1nn(-c2ccccc2)c2nc(CC(=O)N3NC(=O)/C(=C\c4ccccc4)N=C3c3ccc(Cl)cc3)[nH]c(=O)c12 | 80.2 | -28.52 | -17.33 | 0.29 | 55.11 | 68.09 | 117.95 | 175.43 | 264.98 | 34.99 | 34.85 | -46.88 | 191.86 | 40.05 | -45.51
COc1ccc(/C=C2\N=C(c3ccc(Cl)cc3)N(C(=O)c3nc4c(c(C)nn4-c4ccccc4)c(=O)[nH]3)NC2=O)cc1 | 25 | -40.42 | -22.51 | 14.87 | 71.11 | 46.81 | 190.77 | 245.46 | 330.62 | 20.25 | -4.74 | -67.54 | 150.97 | 87.03 | -66.54
Cc1nn(-c2ccccc2)c2nc(CC(=O)N3NC(=O)/C(=C\c4ccc(Cl)cc4)N=C3c3ccccc3)[nH]c(=O)c12 | 111 | -44.11 | -28.09 | 23.03 | 82.67 | 63.22 | 204.36 | 248.78 | 327.42 | 20.33 | 0.12 | -74.39 | 170 | 80.61 | -76.98
